Reference: ChEMBL document CHEMBL1135884 (J Med Chem, 2002)

What was measured:
Coagulation factor X [1] = molecular target: T1, Coagulation factor X (Homo sapiens, UniProt P00742); assay: Inhibitory concentration against human Coagulation factor Xa(fXa)
Summary of the method: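 4-Nitroaniline release was read by absorbance at 405 nm. Inhibitors were prepared as 40 mM DMSO stocks and tested at 500, 50 and 5 µM. Km and Ki were obtained by nonlinear regression, with known factor Xa inhibitors as reference.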

Serine protease 1 = molecular target: T2, Serine protease 1 (Bos taurus, UniProt P00760); assay: Inhibitory concentration against bovine trypsin
T2 sequence (P00760 whole entry): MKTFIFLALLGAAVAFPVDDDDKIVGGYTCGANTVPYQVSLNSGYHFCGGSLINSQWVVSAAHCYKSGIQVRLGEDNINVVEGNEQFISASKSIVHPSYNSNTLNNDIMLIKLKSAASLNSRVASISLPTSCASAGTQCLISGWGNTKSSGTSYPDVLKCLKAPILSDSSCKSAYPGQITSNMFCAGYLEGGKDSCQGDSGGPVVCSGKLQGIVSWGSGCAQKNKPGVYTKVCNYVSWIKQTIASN

Prothrombin = Prothrombin (Homo sapiens, UniProt P00734); assay: Inhibitory concentration against thrombin.
Coagulation factor X [2] = molecular target: T1, Coagulation factor X; assay: Inhibitory concentration against human Coagulation factor Xa (fXa)

T1 sequence (P00742 41-179 limits assumed): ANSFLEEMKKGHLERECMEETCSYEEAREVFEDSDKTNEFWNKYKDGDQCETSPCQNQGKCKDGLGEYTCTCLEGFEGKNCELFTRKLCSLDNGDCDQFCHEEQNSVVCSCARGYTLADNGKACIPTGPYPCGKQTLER
T1 sequence (P00742 235-488 limits assumed): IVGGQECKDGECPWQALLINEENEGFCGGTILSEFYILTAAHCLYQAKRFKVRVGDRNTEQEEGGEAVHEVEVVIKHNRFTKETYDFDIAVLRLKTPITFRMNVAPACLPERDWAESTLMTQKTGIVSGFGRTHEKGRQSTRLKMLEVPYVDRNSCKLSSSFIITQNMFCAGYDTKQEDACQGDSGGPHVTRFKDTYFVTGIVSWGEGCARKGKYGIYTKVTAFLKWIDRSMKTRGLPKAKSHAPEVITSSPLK

Ki (Coagulation factor X [1]) [nM]	Ki (Serine protease 1) [nM]	Ki (Prothrombin) [nM]	Ki (Coagulation factor X [2]) [nM]	SMILES
	14000			N=C(N)c1cccc(C(=O)NCC(=O)NCC2CCC(CN)CC2)c1 (configuration not stated)
	7400			N=C(N)c1cccc(C(=O)N[C@@H](C(=O)NCC2CCC(CN)CC2)c2ccccc2)c1 (some centres not stated)
			200	N=C(N)c1ccccc1 [BENZAMIDINE]
	159			CC(=N)N1CCC(Oc2ccc(N(Cc3ccc4ccc(C(=N)N)cc4c3)S(=O)(=O)CC(=O)O)cc2)CC1 [YM-60828]

The remaining lines, values behind:

SMILES	Ki (Coagulation factor X [1]) [nM]	Ki (Serine protease 1) [nM]	Ki (Prothrombin) [nM]	Ki (Coagulation factor X [2]) [nM]
N=C(N)c1cccc(C(=O)N[C@@H](C(=O)N2CCN(c3ccc(Cl)cc3)CC2)c2ccccc2)c1	16	1700	1600	
N=C(N)c1cccc(C(=O)N[C@@H](C(=O)OCCC2CCN(C(=N)N)CC2)c2ccccc2)c1		1600		26
CCOC(=O)[C@@H](Cc1ccc2ccccc2c1)NC(=O)c1cccc(C(=N)N)c1		12500		2000
N=C(N)c1cccc(C(=O)N[C@@H](C(=O)N2CCC(C(=O)c3ccccc3)CC2)c2ccccc2)c1		980		
